Assay results taken from ChEMBL document CHEMBL4266056, “Discovery and Pharmacology of a Novel Somatostatin Subtype 5 (SSTR5) Antagonist: Synergy with DPP-4 Inhibition” (ACS Med Chem Lett, 2018).
The source made the active and inactive calls. The rule behind the calls is not given here.

Key:
[1] = Half life in rhesus monkey at […], iv or 1 mg/kg, po; type: ADME, organism-based, Macaca mulatta; details: in vivo
[2] = target: T1, Prostaglandin D2 receptor (Homo sapiens, UniProt Q13258); test: Inhibition of prostanoid DP receptor (unknown origin)
T1 sequence (Q13258 whole entry): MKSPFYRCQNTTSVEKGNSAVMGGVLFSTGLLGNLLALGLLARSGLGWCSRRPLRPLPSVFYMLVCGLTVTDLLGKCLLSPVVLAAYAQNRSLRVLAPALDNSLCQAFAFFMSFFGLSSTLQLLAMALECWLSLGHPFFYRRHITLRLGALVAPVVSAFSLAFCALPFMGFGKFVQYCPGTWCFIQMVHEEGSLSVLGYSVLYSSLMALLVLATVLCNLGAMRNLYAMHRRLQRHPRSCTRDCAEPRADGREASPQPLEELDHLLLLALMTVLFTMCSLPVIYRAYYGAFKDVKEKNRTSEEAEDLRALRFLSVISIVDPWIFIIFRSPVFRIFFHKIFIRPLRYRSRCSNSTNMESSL

[3] = Unbound plasma concentration in C57BL/6N mouse plasma at 0.03 mg/kg, po measured at 3 hrs; type: ADME, organism-based; details: in vivo
[4] = Fraction unbound in human plasma at 0.1 uM using [3H]-labeled compound; type: ADME, cell-free
[5] = Aqueous solubility of the compound in neutral solution; type: physicochemical
[6] = system: Mus musculus; test: Antidiabetic activity in HFD fed C57BL/6N mouse assessed as decrease in blood glucose AUC at 0.3 mg/kg administered as single oral dose pretreated for 60 mins followed by glucose challenge measured after 120 mins by OGTT; type: functional; set-up: scale not given: the % may be the effect or the level left
In short: (§1)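 Oral dose titration (0.03-3 mg/kg) in HFD-fed mice, n=8. Dosing was followed by an oral glucose tolerance test. Net blood glucose AUC was expressed as % reduction versus vehicle, with P values versus vehicle.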

[7] = Volume of distribution in dog at […], iv or 1 mg/kg, po; type: ADME, organism-based, Canis lupus familiaris; details: in vivo
[8] = system: Mus musculus; test: Antidiabetic activity in HFD fed C57BL/6N mouse assessed as decrease in blood glucose AUC at 0.03 mg/kg administered as single oral dose pretreated for 60 mins followed by glucose challenge measured after 120 mins by OGTT; type: functional; set-up: scale not given: the % may be the effect or the level left; in short: as §1
[9] = system: Pancreatic islet; test: Induction of glucose-dependent insulin secretion in human pancreatic islets at 0.5 to 5 uM preincubated for 30 mins with 16 mM glucose followed by compound addition measured after 60 mins by ELISA; type: functional, cell-based
In short: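 Isolated pancreatic islets from non-diabetic human donors were incubated with compound at 0.5 or 5 µM in 2 mM (G2) or 16 mM (G16) glucose. Insulin secretion was measured against a DMSO control, with P<0.05 significance.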

[10] = Drug uptake in C57BL/6N mouse whole blood at 0.03 mg/kg, po measured at 3 hrs; type: ADME, organism-based; details: read-out: Drug uptake
In short: (§2)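 Whole-blood compound exposure was measured 3 h after oral dosing (0.03-3 mg/kg) in HFD mice run through the OGTT dose titration. Unbound levels were derived using the plasma free fraction.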

[11] = Oral bioavailability in rat at 2 mg/kg; type: ADME, organism-based; details: in vivo
In short: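 Rat pharmacokinetics after separate intravenous (1 mg/kg) and oral (2 mg/kg) dosing. Clearance is reported in mL/kg/min and half-life in hours. Oral bioavailability is given as F (%).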

[12] = target: Somatostatin receptor type 3 (Homo sapiens, UniProt P32745); test: Antagonist activity at human SSTR3 expressed in CHO-K1 cell membranes; type: functional, cell-based
Somatostatin receptor type 3, sequence (P32745 whole entry): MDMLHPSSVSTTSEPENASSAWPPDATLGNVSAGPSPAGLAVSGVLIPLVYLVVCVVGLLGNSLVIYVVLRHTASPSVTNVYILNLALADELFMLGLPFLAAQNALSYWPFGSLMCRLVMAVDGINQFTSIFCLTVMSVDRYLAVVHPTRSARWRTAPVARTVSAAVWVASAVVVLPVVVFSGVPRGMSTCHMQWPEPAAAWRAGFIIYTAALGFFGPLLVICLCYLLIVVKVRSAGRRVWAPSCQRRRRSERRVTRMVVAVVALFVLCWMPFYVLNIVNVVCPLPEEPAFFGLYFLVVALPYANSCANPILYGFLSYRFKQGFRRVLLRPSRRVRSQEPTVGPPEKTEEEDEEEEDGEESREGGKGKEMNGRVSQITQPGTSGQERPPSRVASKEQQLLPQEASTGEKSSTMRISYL
In short: (§3)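 Counter-screen by filtration membrane binding: competitive displacement of radiolabeled SST-28 from cell membranes expressing human SSTR1, SSTR2, SSTR3 or SSTR4. The IC50 is the mean of at least duplicate experiments within a maximal threefold range.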

[13] = system: Mus musculus; test: Antidiabetic activity in HFD fed C57BL/6N mouse assessed as decrease in blood glucose AUC at 1 mg/kg administered as single oral dose pretreated for 60 mins followed by glucose challenge measured after 120 mins by OGTT; type: functional; set-up: scale not given: the % may be the effect or the level left; in short: as §1
[14] = system: Mus musculus; test: Induction of hypoglycemia in C57BL/6N mouse assessed as decrease in basal blood glucose levels at 3 to 30 mg/kg, po measured over 5 hrs; type: organism-based; details: in vivo
[15] = system: Mus musculus; test: Antidiabetic activity in HFD fed C57BL/6N mouse assessed as decrease in blood glucose AUC administered as single oral dose pretreated for 60 mins followed by glucose challenge measured after 120 mins by OGTT; details: read-out: MED
[16] = target: Somatostatin receptor type 2 (Homo sapiens, UniProt P30874); test: Antagonist activity at human SSTR2 expressed in CHO-K1 cell membranes; type: functional, cell-based; in short: as §3
Somatostatin receptor type 2, sequence (P30874 whole entry): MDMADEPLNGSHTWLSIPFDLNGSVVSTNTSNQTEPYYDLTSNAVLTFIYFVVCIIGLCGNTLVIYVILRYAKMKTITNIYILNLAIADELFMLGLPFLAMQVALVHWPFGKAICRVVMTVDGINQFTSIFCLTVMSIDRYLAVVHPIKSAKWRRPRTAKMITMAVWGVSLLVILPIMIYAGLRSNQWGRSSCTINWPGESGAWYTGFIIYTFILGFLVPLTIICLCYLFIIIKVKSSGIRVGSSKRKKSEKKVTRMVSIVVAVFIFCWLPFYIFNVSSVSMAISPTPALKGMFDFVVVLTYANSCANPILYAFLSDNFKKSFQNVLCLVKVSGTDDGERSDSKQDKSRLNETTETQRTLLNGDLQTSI

[17] = target: Cytochrome P450 3A4 (Homo sapiens, UniProt P08684); test: Inhibition of human CYP3A4; type: ADME
Cytochrome P450 3A4, sequence (P08684 whole entry): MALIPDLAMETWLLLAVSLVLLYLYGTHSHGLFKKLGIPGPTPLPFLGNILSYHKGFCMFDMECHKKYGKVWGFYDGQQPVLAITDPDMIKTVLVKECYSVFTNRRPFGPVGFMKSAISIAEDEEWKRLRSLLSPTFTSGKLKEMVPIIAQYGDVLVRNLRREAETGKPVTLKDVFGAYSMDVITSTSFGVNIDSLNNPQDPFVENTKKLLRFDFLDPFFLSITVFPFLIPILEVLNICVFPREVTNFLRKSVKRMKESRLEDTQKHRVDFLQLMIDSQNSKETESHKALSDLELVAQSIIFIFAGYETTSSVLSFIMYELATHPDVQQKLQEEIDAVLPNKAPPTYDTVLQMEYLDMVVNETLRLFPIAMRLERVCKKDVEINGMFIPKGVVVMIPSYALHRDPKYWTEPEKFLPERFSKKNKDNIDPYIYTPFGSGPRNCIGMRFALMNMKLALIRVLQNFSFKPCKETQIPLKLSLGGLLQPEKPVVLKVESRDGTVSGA

[18] = Unbound plasma concentration in C57BL/6N mouse plasma at 1 mg/kg, po measured at 3 hrs; type: ADME, organism-based; details: in vivo
[19] = system: Pancreatic islet; test: Induction of SST-14 secretion in human pancreatic islets in presence of glucose by ELISA; type: functional, cell-based
In short: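 In the same human islet incubations, SST-14 and glucagon secretion were monitored alongside insulin.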

[20] = system: Mus musculus; test: Antidiabetic activity in HFD fed C57BL/6N mouse assessed as decrease in blood glucose AUC at 3 mg/kg administered as single oral dose pretreated for 60 mins followed by glucose challenge measured after 120 mins by OGTT; type: functional; set-up: scale not given: the % may be the effect or the level left; in short: as §1
[21] = Fraction unbound in rat plasma at 0.1 uM using [3H]-labeled compound; type: ADME, cell-free
[22] = target: Voltage-gated inwardly rectifying potassium channel KCNH2 (Homo sapiens, UniProt Q12809); test: Inhibition of MK-499 binding to human ERG
Voltage-gated inwardly rectifying potassium channel KCNH2, sequence (Q12809 whole entry): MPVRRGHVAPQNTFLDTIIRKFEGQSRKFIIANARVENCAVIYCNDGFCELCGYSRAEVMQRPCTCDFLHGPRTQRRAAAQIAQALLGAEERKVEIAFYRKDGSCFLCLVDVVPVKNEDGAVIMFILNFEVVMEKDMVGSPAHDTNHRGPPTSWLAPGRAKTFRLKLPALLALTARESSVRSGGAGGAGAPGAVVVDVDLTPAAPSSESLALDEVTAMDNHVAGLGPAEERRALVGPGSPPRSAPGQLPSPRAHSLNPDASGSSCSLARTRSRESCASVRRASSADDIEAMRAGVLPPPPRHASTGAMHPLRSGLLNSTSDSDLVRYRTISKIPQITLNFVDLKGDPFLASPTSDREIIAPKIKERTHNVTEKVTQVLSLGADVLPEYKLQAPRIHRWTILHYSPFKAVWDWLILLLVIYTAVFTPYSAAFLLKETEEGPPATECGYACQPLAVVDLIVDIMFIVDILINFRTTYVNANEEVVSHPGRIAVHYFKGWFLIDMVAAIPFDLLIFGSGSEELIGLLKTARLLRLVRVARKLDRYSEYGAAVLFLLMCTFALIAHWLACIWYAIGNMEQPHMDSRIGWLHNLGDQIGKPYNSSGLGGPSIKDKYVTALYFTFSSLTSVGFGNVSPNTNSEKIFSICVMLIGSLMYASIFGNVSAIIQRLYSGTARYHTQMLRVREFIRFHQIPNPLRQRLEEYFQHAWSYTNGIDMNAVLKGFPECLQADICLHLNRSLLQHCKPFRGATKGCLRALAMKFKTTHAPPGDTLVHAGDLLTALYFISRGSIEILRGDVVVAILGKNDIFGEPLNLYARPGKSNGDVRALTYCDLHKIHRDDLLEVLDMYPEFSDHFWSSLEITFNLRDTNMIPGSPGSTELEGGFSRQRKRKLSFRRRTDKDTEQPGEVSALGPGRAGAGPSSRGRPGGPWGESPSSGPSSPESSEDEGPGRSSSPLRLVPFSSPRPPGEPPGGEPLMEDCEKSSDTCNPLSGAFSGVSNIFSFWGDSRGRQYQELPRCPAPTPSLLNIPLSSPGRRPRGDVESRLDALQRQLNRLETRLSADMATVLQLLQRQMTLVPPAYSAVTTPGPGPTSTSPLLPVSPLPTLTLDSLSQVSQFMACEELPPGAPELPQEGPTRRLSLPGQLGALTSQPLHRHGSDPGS

[23] = target: Somatostatin receptor type 4 (Homo sapiens, UniProt P31391); test: Antagonist activity at human SSTR4 expressed in CHO-K1 cell membranes; type: functional, cell-based; in short: as §3
Somatostatin receptor type 4, sequence (P31391 whole entry): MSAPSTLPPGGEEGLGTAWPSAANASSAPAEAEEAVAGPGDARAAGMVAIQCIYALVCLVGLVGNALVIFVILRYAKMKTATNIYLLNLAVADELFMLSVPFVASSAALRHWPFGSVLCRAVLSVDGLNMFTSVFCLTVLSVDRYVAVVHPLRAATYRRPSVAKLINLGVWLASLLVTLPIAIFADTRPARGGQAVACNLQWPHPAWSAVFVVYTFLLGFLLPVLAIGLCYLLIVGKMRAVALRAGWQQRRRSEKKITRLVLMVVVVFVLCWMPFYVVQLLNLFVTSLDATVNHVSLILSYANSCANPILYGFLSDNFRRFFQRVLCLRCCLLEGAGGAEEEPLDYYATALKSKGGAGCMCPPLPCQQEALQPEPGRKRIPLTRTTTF

[24] = Unbound plasma concentration in C57BL/6N mouse plasma at 3 mg/kg, po measured at 3 hrs; type: ADME, organism-based; details: in vivo
[25] = Drug uptake in C57BL/6N mouse whole blood at 0.3 mg/kg, po measured at 3 hrs; type: ADME, organism-based; details: read-out: Drug uptake; in short: as §2
[26] = target: Potassium voltage-gated channel subfamily E member 1 (Homo sapiens, UniProt P15382); test: Inhibition of IKs (unknown origin)
[27] = Oral bioavailability in rhesus monkey at 1 mg/kg; type: ADME, organism-based, Macaca mulatta; details: in vivo

half-life [1]: 2 h
IC50 [2]: 3 µM
Cp(f) [3]: 0.2 nM
Fu [4]: 2.2%
solubility [5]: 300 µg/mL
Vd [7]: 2.82 L/kg
concentration at 3 h [10]: 4 nM
bioavailability [11]: 41%
IC50 [12]: > 10 µM
IC50 [16]: > 10 µM
IC50 [17]: > 50 µM
Cp(f) [18]: 6 nM
Fu [21]: 5.7%
IC50 [23]: > 10 µM
Cp(f) [24]: 16.1 nM
concentration at 3 h [25]: 34 nM
IC50 [26]: > 15 µM
bioavailability [27]: 40%
SMILES: CCOc1cc(CN2CCC3(CC2)CC(=O)N(c2ccc(C(=O)O)cc2)C3)cc(OCC)c1-c1ccc(F)cc1.O=C(O)C(F)(F)F
Activity [6]: 59%
Activity [8]: 23%
Activity [9]: Active
Activity [13]: 74%
Activity [14]: Non-Toxic
minimal effective dose [15]: 0.1 mg/kg
Activity [19]: inactive
Activity [20]: 84 - 94%
IC50 [22]: 45 µM
